Assay results from ChEMBL document CHEMBL1124827, “The preparation of 2'-deoxy-2'-fluoro-1',2'-seconucleosides as potential antiviral agents” (J Med Chem, 1990).
Calls of active or inactive are those of the source.

Experiments:
[1] = tested on: Vesicular stomatitis virus; assay: Antiviral activity was determined against Vesicular Stomatitus virus; format: functional, organism-based
[2] = tested on: unidentified adenovirus; assay: (§1) In vitro antiviral activity was determined against Adenovirus type 2 in monolayer culture of H.Ep.2 cells; format: functional, organism-based
[3] = tested on: Vaccinia virus; assay: Antiviral activity was determined against Vaccinia virus; format: functional, organism-based; details: Orthopoxvirus vaccinia
[4] = tested on: Vero; assay: In vitro antiviral activity was determined against Sicilian Sandfly Fever virus in monolayer culture of Vero cells; format: functional, cell-based; details: Chlorocebus sabaeus
Method in brief: (§2)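 Virus was adsorbed for 1 h onto monolayers: H.Ep.2 cells for Adenovirus type 2, LLC-MK2 cells for Punta Toro, and Vero cells for Sicilian sandfly fever. Medium with a range of drug concentrations was then added. On the day of maximum cytopathic effect in virus-control wells, the medium was removed and the monolayers were stained with crystal violet. Cytopathic effect was scored microscopically.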

[5] = tested on: Vero; assay: In vitro antiviral activity was determined against Yellow Fever virus in monolayer culture of Vero cells; format: functional, cell-based; details: Chlorocebus sabaeus
[6] = tested on: Vero; assay: In vitro antiviral activity was determined against Japanese encephalitis virus in monolayer culture of Vero cells; format: functional, cell-based; details: Chlorocebus sabaeus
[7] = tested on: Vero; assay: Antiviral activity was determined as inhibition of plaque formation against Rift Valley fever in monolayer culture of Vero cells; format: functional, cell-based; details: Chlorocebus sabaeus
[8] = tested on: LLC-MK2; assay: In vitro antiviral activity was determined against Punta toro virus in monolayer culture of LLC-MK2 cells; format: functional, cell-based; details: Cercopithecidae; method in brief: as §2
[9] = tested on: Human immunodeficiency virus 1; assay: Antiviral activity was determined against Human immunodeficiency virus; format: functional, organism-based
[10] = tested on: unidentified adenovirus; assay: as §1; format: functional, organism-based; method in brief: as §2; remark: listed apart in the source
[11] = tested on: Pichinde virus; assay: Antiviral activity was determined against Pichinde virus; format: functional, organism-based

Measured: Activity

O=c1ccn(COC2COP(=O)(Oc3ccc([N+](=O)[O-])cc3)OC2CF)c(=O)[nH]1 (stereo not given)
inactive: [1] | [2] | [3]

O=c1[nH]c(=O)n(COC(CO)C(O)CF)cc1I (stereo not given)
not listed: [9] | [10] | [11]
inactive: all other assays above

Nc1nc(O)c2ncn(COC(CO)C(O)CF)c2n1 (stereo not given)
not listed: [2] | [11]
inactive: all other assays above

O=c1ccn(COC(CO)C(O)CF)c(=O)[nH]1 (stereo not given)
not listed: [10] | [11]
inactive: all other assays above

Cc1cn(COC2COP(=O)(Oc3ccc([N+](=O)[O-])cc3)OC2CF)c(=O)[nH]c1=O (stereo not given)
inactive: [1] | [2] | [3]

Cc1cn(COC(CO)C(O)CF)c(=O)[nH]c1=O (stereo not given)
not listed: [10]
inactive: all other assays above

NC(=O)c1ncn(COC(CO)C(O)CF)n1 (stereo not given)
not listed: [9] | [10] | [11]
inactive: all other assays above
